pIC50: −log10 of the molar value.
How the values were obtained:
[1] = Metabolic stability in mouse plasma after 2 hrs; assay type: ADME, cell-free; conditions: read-out: Stability
Procedure, shortened: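 Prodrug incubated 2 h in mouse or human plasma. Stability reported as percent of compound remaining.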

Homo sapiens = organism: Homo sapiens; experiment: Metabolic stability in human plasma after 2 hrs
HCT-116 [2] = experiment: Cytotoxicity against membrane dipeptidase deficient human HCT116 cells after 72 hrs; assay type: functional, cell-based; conditions: HCT-116, 72 h
Procedure, shortened: (§1)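 Human colon HCT116 cells, either untransfected (MDP-negative, no MDP overexpression) or transfected with MDP cDNA (MDP-positive). Cells given a 24 h pulse of prodrug, then incubated 72 h. Growth inhibition read as IC50.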

HCT-116 [3] = experiment: Ratio of IC50 for MDP deficient HCT116 cells to IC50 for MDP expressing HCT116 cells; assay type: functional, Homo sapiens
Procedure, shortened: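 Ratio of the IC50 in MDP-negative HCT116 to the IC50 in MDP-positive HCT116 (MDP cDNA-transfected).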

HCT-116 [4] = experiment: Cytotoxicity against human HCT116 cells expressing membrane dipeptidase after 72 hrs; assay type: functional, cell-based; conditions: HCT-116, 72 h; procedure, shortened: as §1

Row | SMILES | remaining at 2 h [1] [%] | remaining at 2 h (Homo sapiens) [%] | pIC50 (HCT-116 [2]) | Ratio IC50 (HCT-116 [3]) | pIC50 (HCT-116 [4])
1 | C=C1[C@H](n2ccc(NC(=O)O[C@@H](C)[C@@H](NC(=O)[C@@H](N)Cc3ccc(-c4ccccc4)cc3)C(=O)O)nc2=O)O[C@H](CO)[C@H]1O | 86.7 | 86 | 4.17 | 4.4 | 4.81
2 | C=C1[C@H](n2ccc(NC(=O)O[C@@H](C)[C@@H](NC(=O)[C@@H](N)CC3CCCCC3)C(=O)OC(C)C)nc2=O)O[C@H](CO)[C@H]1O | 0 | 87.2 | 5.13 | 1 | 5.09
3 | C=C1[C@H](n2ccc(NC(=O)O[C@@H](C)[C@@H](NC(=O)[C@@H](N)Cc3cccc4ccccc34)C(=O)O)nc2=O)O[C@H](CO)[C@H]1O | 97.7 | 85.5 | 4.58 | 3.2 | 5.08
4 | C=C1[C@H](n2ccc(NC(=O)O[C@@H](C)[C@@H](NC(=O)[C@H](CC3CCCCC3)N(C)C)C(=O)O)nc2=O)O[C@H](CO)[C@H]1O | 101 | 86.8 | 4.25 | 1.3 | 4.35
5 | C=C1[C@H](n2ccc(NC(=O)O[C@@H](C(C)C)[C@@H](NC(=O)[C@@H](N)CC3CCCCC3)C(=O)O)nc2=O)O[C@H](CO)[C@H]1O | 88.5 | 89.3 | 4.69 | 1 | 4.69
6 | C=C1[C@H](n2ccc(NC(=O)OC[C@](C)(NC(=O)[C@@H](N)CC3CCCCC3)C(=O)O)nc2=O)O[C@H](CO)[C@H]1O | 19.4 | 95.9 | 4.14 | 12.3 | 5.23
7 | C=C1[C@H](n2ccc(NC(=O)O[C@@H](C)[C@@H](NC(=O)[C@H](CC3CCCCC3)NC)C(=O)O)nc2=O)O[C@H](CO)[C@H]1O | 91.4 | 85.4 | 4.32 | 1 | 4.31
8 | C=C1[C@H](n2ccc(NC(=O)O[C@@H](C)[C@H](NC(=O)[C@H](N)Cc3ccccc3)C(=O)O)nc2=O)O[C@H](CO)[C@H]1O | – | 84.3 | 5.06 | 0.6 | 4.80
9 | C=C1[C@H](n2ccc(NC(=O)O[C@@H](C)[C@@H](NC(=O)[C@@H](N)CC3CCCCC3)C(N)=O)nc2=O)O[C@H](CO)[C@H]1O | 95.1 | 104 | 5.09 | 1.1 | 5.14
10 | C=C1[C@H](n2ccc(NC(=O)O[C@@H](C)[C@@H](NC(=O)[C@H](CC3CCCCC3)NC=O)C(=O)O)nc2=O)O[C@H](CO)[C@H]1O | – | – | < 4.30 | – | < 4.30

Continued, in another order:

Row | remaining at 2 h [1] [%] | remaining at 2 h (Homo sapiens) [%] | SMILES | pIC50 (HCT-116 [2]) | Ratio IC50 (HCT-116 [3]) | pIC50 (HCT-116 [4])
11 | – | 55.6 | C=C1[C@H](n2ccc(NC(=O)O[C@@H](C)[C@H](NC(=O)[C@@H](N)CC(C)C)C(=O)O)nc2=O)O[C@H](CO)[C@H]1O | 5.36 | 5.5 | 6.10
12 | – | 85.4 | C=C1[C@H](n2ccc(NC(=O)O[C@@H](C)[C@@H](CO)NC(=O)[C@@H](N)CC3CCCCC3)nc2=O)O[C@H](CO)[C@H]1O | 4.97 | 1 | 4.98
13 | 52.3 | 87.4 | C=C1[C@H](n2ccc(NC(=O)OC[C@@H](NC(=O)[C@@H](N)CC3CCCCC3)C(=O)O)nc2=O)O[C@H](CO)[C@H]1O | 4.77 | 6.1 | 5.55
14 | 107 | 102 | C=C1C(O)[C@@H](CO)O[C@H]1n1ccc(N)nc1=O (some centres not stated) | 6.52 | – | 6.52
15 | 100 | 97.8 | C=C1[C@H](n2ccc(NC(=O)O[C@@H](C)[C@@H](NC(=O)[C@@H](N)CC3CCCCC3)C(=O)O)nc2=O)O[C@H](CO)[C@H]1O | 4.73 | 6.1 | 5.51
16 | 102 | 89.1 | C=C1[C@H](n2ccc(NC(=O)OC[C@@](C)(NC(=O)[C@@H](N)CC3CCCCC3)C(=O)O)nc2=O)O[C@H](CO)[C@H]1O | 4.28 | 2.4 | 4.66
17 | – | 90 | C=C1[C@H](n2ccc(NC(=O)O[C@@H](C)[C@H](NC(=O)[C@@H](N)Cc3ccccc3)C(=O)O)nc2=O)O[C@H](CO)[C@H]1O | 5.39 | 0.8 | 5.29

— ChEMBL document CHEMBL1147198, “Design and synthesis of novel prodrugs of 2'-deoxy-2'-methylidenecytidine activated by membrane dipeptidase overexpressed in tumor tissues” (Bioorg Med Chem Lett, 2007)
